Results as given in ChEMBL document CHEMBL1157776, “Synthesis, topoisomerase I and II inhibitory activity, cytotoxicity, and structure-activity relationship study of hydroxylated 2,4-diphenyl-6-aryl pyridines” (Bioorg Med Chem, 2010).
Where a name gives a salt, the structure may show the parent alone.

Experiments:
HL-60 = assay: Cytotoxicity against human HL60 cells after 2 days by automatic ELISA reader system; assay type: functional, cell-based; conditions: HL-60, 48 h
Summary of the method: (§1)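 Cells seeded at 2–4 × 10⁴ per well and grown overnight in medium with 10% FBS, 5% CO₂, 37 °C. Compound added on day 2; on day 4 CCK-8 solution added and incubated a further 4 h. Absorbance read at 450 nm and fitted to a four-parameter logistic equation for IC₅₀.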

HCT-15 = assay: Cytotoxicity against human HCT15 cells after 2 days by automatic ELISA reader system; assay type: functional, cell-based; conditions: HCT-15, 48 h; summary of the method: as §1
DU-145 = assay: Cytotoxicity against human DU145 cells after 2 days by automatic ELISA reader system; assay type: functional, cell-based; conditions: DU-145, 48 h; summary of the method: as §1
MDA-MB-231 = assay: Cytotoxicity against human MDA-MB-231 cells after 2 days by automatic ELISA reader system; assay type: functional, cell-based; conditions: MDA-MB-231, 48 h; summary of the method: as §1
HeLa = assay: Cytotoxicity against human HeLa cells after 2 days by automatic ELISA reader system; assay type: functional, cell-based; conditions: 48 h; summary of the method: as §1
[1] = target: DNA topoisomerase 2-alpha (Homo sapiens) (UniProt P11388); assay: Inhibition of human recombinant TOP2A-mediated relaxation of supercoiled Escherichia coli pBR322 DNA at 100 uM after 30 mins by transillumination
Summary of the method: (§2)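 200 ng supercoiled pBR322 with topo II, ± compound, 30 °C for 30 min. Buffer was 10 mM Tris–HCl pH 7.9, 50 mM NaCl, 5 mM MgCl₂, 1 mM EDTA, 1 mM ATP, BSA. Stopped with 7 mM EDTA, then 1% agarose gel in TAE at 25 V for 4 h. Ethidium bromide stain, UV transillumination, supercoiled DNA quantitated.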

[2] = target: DNA topoisomerase 2-alpha (Homo sapiens) (UniProt P11388); assay: Inhibition of human recombinant TOP2A-mediated relaxation of supercoiled Escherichia coli pBR322 DNA at 20 uM after 30 mins by transillumination; summary of the method: as §2
[3] = target: T1, DNA topoisomerase 1 (Homo sapiens) (UniProt P11387); assay: Inhibition of human recombinant TOP1-mediated relaxation of supercoiled Escherichia coli pBR322 DNA at 20 uM after 30 mins by transillumination
T1 sequence (whole entry): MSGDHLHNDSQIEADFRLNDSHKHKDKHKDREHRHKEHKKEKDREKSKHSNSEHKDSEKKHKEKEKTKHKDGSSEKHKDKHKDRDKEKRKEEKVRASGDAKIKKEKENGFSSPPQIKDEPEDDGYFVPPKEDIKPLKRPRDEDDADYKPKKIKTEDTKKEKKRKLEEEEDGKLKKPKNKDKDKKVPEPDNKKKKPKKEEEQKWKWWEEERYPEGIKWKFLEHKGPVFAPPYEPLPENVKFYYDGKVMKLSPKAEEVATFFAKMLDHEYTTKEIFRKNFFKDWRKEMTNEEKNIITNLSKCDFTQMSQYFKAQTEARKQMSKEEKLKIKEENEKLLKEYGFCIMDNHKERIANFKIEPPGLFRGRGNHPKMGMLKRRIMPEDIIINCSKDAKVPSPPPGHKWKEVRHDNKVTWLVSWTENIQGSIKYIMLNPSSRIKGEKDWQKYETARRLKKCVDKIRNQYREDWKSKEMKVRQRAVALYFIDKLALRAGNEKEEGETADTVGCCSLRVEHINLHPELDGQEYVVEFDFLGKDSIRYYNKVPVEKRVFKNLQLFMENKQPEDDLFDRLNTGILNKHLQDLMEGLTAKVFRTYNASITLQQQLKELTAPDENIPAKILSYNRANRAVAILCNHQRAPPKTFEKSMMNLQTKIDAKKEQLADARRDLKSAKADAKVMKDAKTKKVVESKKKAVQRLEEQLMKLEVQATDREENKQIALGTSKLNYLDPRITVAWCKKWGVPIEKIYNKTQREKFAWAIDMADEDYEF
Summary of the method: (§3)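 Relaxation assay: 100 ng supercoiled pBR322 with 0.4 units recombinant human topo I, ± compound (DMSO stocks 20 mM), 37 °C, 30 min. Buffer was 10 mM Tris–HCl pH 7.9, 150 mM NaCl, 0.1% BSA, 1 mM spermidine, 5% glycerol. Stopped with sarcosyl/bromophenol blue/glycerol, then 1% agarose gel in TAE at 15 V for 7 h. Ethidium bromide stain, UV transillumination, bands quantitated by densitometry.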

[4] = target: T1, DNA topoisomerase 1 (Homo sapiens); assay: Inhibition of human recombinant TOP1-mediated relaxation of supercoiled Escherichia coli pBR322 DNA at 100 uM after 30 mins by transillumination; summary of the method: as §3

Sequence of DNA topoisomerase 2-alpha (Homo sapiens) (P11388 whole entry): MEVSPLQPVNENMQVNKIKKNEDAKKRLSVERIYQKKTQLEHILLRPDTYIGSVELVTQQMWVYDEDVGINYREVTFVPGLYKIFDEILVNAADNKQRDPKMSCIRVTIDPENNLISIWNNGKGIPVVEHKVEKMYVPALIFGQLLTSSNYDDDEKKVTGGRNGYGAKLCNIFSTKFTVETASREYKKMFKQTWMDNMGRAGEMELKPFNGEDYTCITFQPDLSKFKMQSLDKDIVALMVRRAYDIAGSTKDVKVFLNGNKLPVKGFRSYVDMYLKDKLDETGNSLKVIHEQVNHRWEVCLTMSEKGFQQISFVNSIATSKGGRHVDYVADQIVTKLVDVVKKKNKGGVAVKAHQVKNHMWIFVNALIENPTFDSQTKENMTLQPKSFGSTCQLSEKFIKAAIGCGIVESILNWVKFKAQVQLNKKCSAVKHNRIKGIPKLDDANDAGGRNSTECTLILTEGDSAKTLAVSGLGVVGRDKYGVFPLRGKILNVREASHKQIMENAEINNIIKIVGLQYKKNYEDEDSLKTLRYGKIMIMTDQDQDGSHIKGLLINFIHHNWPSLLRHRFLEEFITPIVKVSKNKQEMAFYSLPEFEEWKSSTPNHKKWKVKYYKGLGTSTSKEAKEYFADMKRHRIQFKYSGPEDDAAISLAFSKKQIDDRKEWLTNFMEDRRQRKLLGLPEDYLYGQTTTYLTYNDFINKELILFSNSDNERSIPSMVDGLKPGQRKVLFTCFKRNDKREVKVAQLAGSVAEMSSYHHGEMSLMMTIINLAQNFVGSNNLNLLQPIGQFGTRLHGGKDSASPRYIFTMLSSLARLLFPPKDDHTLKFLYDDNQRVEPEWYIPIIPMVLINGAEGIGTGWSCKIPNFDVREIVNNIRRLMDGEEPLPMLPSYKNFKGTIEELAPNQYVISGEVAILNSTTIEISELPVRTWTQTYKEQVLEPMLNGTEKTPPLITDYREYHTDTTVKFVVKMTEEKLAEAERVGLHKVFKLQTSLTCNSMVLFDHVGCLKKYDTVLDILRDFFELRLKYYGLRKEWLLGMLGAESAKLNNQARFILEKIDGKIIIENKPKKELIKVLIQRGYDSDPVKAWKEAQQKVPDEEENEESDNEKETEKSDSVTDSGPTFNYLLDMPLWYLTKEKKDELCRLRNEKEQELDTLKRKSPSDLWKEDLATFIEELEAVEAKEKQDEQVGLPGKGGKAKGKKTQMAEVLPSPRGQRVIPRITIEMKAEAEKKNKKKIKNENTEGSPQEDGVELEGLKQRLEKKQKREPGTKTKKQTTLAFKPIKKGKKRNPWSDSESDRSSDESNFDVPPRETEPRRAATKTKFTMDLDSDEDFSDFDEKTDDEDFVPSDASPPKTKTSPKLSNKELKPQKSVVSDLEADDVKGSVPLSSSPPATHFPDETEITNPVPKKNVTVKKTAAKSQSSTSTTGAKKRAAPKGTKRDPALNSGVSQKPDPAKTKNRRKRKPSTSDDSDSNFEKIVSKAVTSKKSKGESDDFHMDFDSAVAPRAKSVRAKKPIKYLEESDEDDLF

SMILES | IC50 (HL-60) | IC50 (HCT-15) | IC50 (DU-145) | IC50 (MDA-MB-231) | IC50 (HeLa) | inhibition [1] | inhibition [2] | inhibition [3] | inhibition [4]
Oc1cccc(-c2cc(-c3ccccc3)nc(-c3cccs3)c2)c1 | 18.9 µM | 14.1 µM | 19.7 µM | 17.7 µM | 15.3 µM | 57.5% | 34.7% | 2% | 9.1%
Oc1ccc(-c2cc(-c3ccccc3)cc(-c3ccsc3)n2)cc1 | 3.6 µM | 1.1 µM | 8.5 µM | 5.7 µM | 17.3 µM | 38.3% | 8.3% |  | 20.4%
Oc1cccc(-c2cc(-c3ccccc3)nc(-c3ccccc3)c2)c1 | 13.5 µM | 17.9 µM | 17.9 µM | 19.5 µM | 15.1 µM | 68.2% | 32% | 0% | 11.5%
Oc1cccc(-c2cc(-c3ccccc3)nc(-c3ccsc3)c2)c1 | 12 µM | 24.6 µM | 11.7 µM | 19 µM | 14.9 µM | 52.6% | 30.8% | 3.2% | 6.9%
CC[C@@]1(O)C(=O)OCc2c1cc1n(c2=O)Cc2cc3ccccc3nc2-1 [CAMPTOTHECIN] | 0.1 µM | 0.5 µM | 0.4 µM | 0.3 µM | 0.4 µM |  |  |  | 
Oc1ccc(-c2cc(-c3ccccc3)nc(-c3ccco3)c2)cc1 | 13.7 µM | 5.1 µM | 8.6 µM | 1 µM | 4.5 µM | 30.2% | 10.3% |  | 5%
Oc1ccc(-c2cc(-c3ccccc3)cc(-c3cccs3)n2)cc1 | 1.7 µM | 12.5 µM | 3.7 µM | 2.4 µM | 1.7 µM | 35.4% | 1.3% |  | 4.9%
Oc1ccc(-c2cc(-c3ccccc3)cc(-c3cccnc3)n2)cc1 | 4.1 µM | 15.1 µM | 8.4 µM | 2.2 µM | 13.6 µM | 18.6% |  | 0.9% | 44%
COc1cc([C@@H]2c3cc4c(cc3[C@@H](O[C@@H]3O[C@@H]5CO[C@@H](C)O[C@H]5[C@H](O)[C@H]3O)[C@H]3COC(=O)[C@H]23)OCO4)cc(OC)c1O [ETOPOSIDE] | 1 µM |  | 0.5 µM | 0.7 µM | 1.4 µM |  | 30.4% |  | 
Oc1cccc(-c2cc(-c3ccccc3)cc(-c3ccsc3)n2)c1 | 10.3 µM | 7.66 µM | 11.7 µM | 12.1 µM | 13.8 µM | 51.8% | 37.2% | 6.8% | 75.8%
Oc1cccc(-c2cc(-c3ccccc3)cc(-c3cccc(O)c3)n2)c1 | 16.4 µM | 18.4 µM | 24.9 µM | 12.8 µM | 13 µM | 86.5% | 49% | 10.5% | 67.2%
Oc1cccc(-c2cc(-c3ccccc3)nc(-c3cccnc3)c2)c1 | 12.6 µM | 18.4 µM | 18.9 µM | 22.8 µM | 17.5 µM | 37.1% | 21.3% | 1.5% | 8.1%
COc1cccc2c1C(=O)c1c(O)c3c(c(O)c1C2=O)C[C@@](O)(C(=O)CO)C[C@@H]3O[C@H]1C[C@H](N)[C@H](O)[C@H](C)O1 [DOXORUBICIN HYDROCHLORIDE] | 0.7 µM | 1.2 µM | 1 µM | 0.4 µM |  |  |  |  | 
Oc1ccc(-c2cc(-c3ccccc3)cc(-c3ccccc3)n2)cc1 | 1.4 µM | 3.7 µM | 3 µM | 1.3 µM | 1.7 µM | 27.6% |  | 43.6% | 52.9%
Oc1cccc(-c2cc(-c3ccccc3)cc(-c3ccccc3)n2)c1 | 11.5 µM | 9.95 µM | 17.9 µM | 19.3 µM | 16.1 µM | 48.4% | 32% | 0% | 12.9%
Oc1cccc(-c2cc(-c3ccccc3)cc(-c3ccco3)n2)c1 | 9.91 µM | 13.5 µM | 14.4 µM | 13.7 µM | 9.43 µM | 51.6% | 38.6% | 0% | 10.2%
Oc1cccc(-c2cc(-c3ccccc3)cc(-c3cccs3)n2)c1 | 14.1 µM | 10.8 µM | 18.9 µM | 18.1 µM | 17 µM | 53.8% | 43.5% | 5.8% | 51.2%
Oc1cccc(-c2cc(-c3ccccc3)cc(-c3ccncc3)n2)c1 | 23.9 µM | 27.4 µM | 19.2 µM | 10.4 µM | 28.1 µM | 3.1% | 1.8% | 25.4% | 70.4%
Oc1cccc(-c2cc(-c3ccccc3)nc(-c3ccccn3)c2)c1 | 15.1 µM | 20.9 µM | 15.5 µM | 18.7 µM | 29.8 µM | 48.1% | 21.3% | 2.8% | 10.8%
Oc1cccc(-c2cc(-c3ccccc3)nc(-c3ccco3)c2)c1 | 24 µM | 13.9 µM | 34.9 µM | 20.8 µM | 10.9 µM | 47.5% | 31.1% | 3.5% | 48.8%
Oc1ccc(-c2cc(-c3ccccc3)cc(-c3ccco3)n2)cc1 | 3.3 µM | 3.5 µM | 3.2 µM | 1.4 µM | 10.9 µM | 35.2% | 10.2% |  | 18.6%
Oc1ccccc1-c1cc(-c2ccccc2)cc(-c2ccccc2O)n1 | 22.4 µM | > 50 µM | 8 µM | 37.3 µM | 14.8 µM | 42.7% | 12.1% |  | 0%
Oc1ccccc1-c1cc(-c2ccccc2)nc(-c2ccco2)c1 | 1.9 µM | 2.5 µM | 4.9 µM | 4.6 µM | 9.7 µM | 31.2% | 3.1% |  | 1.5%
Oc1cccc(-c2cc(-c3ccccc3)nc(-c3ccncc3)c2)c1 | 12.7 µM | 18.7 µM | 18.1 µM | 12.2 µM | 15 µM | 42.8% | 32.7% | 0.9% | 60.8%
Oc1ccc(-c2cc(-c3ccccc3)cc(-c3ccc(O)cc3)n2)cc1 | 5.7 µM | 3 µM | 22 µM | 6.7 µM | 3.3 µM | 76.8% | 33.7% |  | 0.3%
Oc1ccc(-c2cc(-c3ccccc3)nc(-c3ccncc3)c2)cc1 | 1.4 µM | 11.7 µM | 2.2 µM | 2.1 µM | 1.6 µM | 8.4% |  | 5.8% | 57.5%
